Source: ChEMBL document CHEMBL1138555, “N-acylated and N,N'-diacylated imidazolidine-2-thione derivatives and N,N'-diacylated tetrahydropyrimidine-2(1H)-thione analogues: synthesis and antiproliferative activity” (Eur J Med Chem, 2009)

What follows are molecules tested on OVCAR-8 (assay: Growth inhibition of human OVCAR8 cells after 48 hrs by sulforhodamine B assay). Settings: OVCAR-8, 48 h.
Format: functional
Procedure, shortened: (§1)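 NCI screen panel. Five 10-fold concentrations from 10^-4 to 10^-8 M. Exposure for the last 48 h of a 72 h incubation. Growth estimated by sulforhodamine B protein assay. GI50 is the concentration giving 50% growth inhibition. Where that level was not reached or was exceeded, the value is given as above or below the highest or lowest concentration tested.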
Work on `O=C(c1cccs1)N1CCN(C(=O)c2cccs2)C1=S` yielded a GI50 of 5.3 µM.

The molecules below were run on NCI-H322M (assay: Growth inhibition of human NCI-H322M cells after 48 hrs by sulforhodamine B assay). Settings: not given.
Format: functional
Procedure, shortened: as §1
Work on `O=C(c1cccs1)N1CCN(C(=O)c2cccs2)C1=S` yielded a GI50 of 15.5 µM.

These molecules were tested on HCT-15 (assay: Growth inhibition of human HCT15 cells after 48 hrs by sulforhodamine B assay). Settings: HCT-15, 48 h.
Format: functional
Procedure, shortened: as §1
With `O=C(c1cccs1)N1CCN(C(=O)c2cccs2)C1=S` the GI50 was 5.3 µM.

What follows are molecules tested on SK-MEL-2 (assay: Growth inhibition of human SK-MEL-2 cells after 48 hrs by sulforhodamine B assay). Settings: SK-MEL-2, 48 h.
Format: functional
Procedure, shortened: as §1
For `O=C(c1cccs1)N1CCN(C(=O)c2cccs2)C1=S`, the GI50 was 12.6 µM.

Each molecule was assayed on TK-10 (assay: Growth inhibition of human TK10 cells after 48 hrs by sulforhodamine B assay). Settings: TK-10, 48 h.
Format: functional
Procedure, shortened: (§2)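 NCI in vitro panel screen. Compounds tested at five 10-fold dilutions, 10^-4 to 10^-8 M. Cells in 96-well plates were exposed for the last 48 h of a 72 h incubation. Viability/growth was read by sulforhodamine B protein assay. GI50 is the concentration giving 50% growth inhibition. Values beyond the tested range are reported as greater or less than the maximum or minimum concentration.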
For `O=C(c1cccs1)N1CCN(C(=O)c2cccs2)C1=S`, the GI50 was 5.4 µM.

These molecules were tested on HT-29 (assay: Growth inhibition of human HT-29 cells after 48 hrs by sulforhodamine B assay). Settings: HT-29, 48 h.
Format: functional
Procedure, shortened: as §1
Work on `O=C(c1cccs1)N1CCN(C(=O)c2cccs2)C1=S` yielded a GI50 of 11.9 µM.

Each molecule was assayed on LOX IMVI (assay: Growth inhibition of human LOXIMVI cells after 48 hrs by sulforhodamine B assay). Settings: not given.
Format: functional
Procedure, shortened: as §1
Molecule `O=C(c1cccs1)N1CCN(C(=O)c2cccs2)C1=S` has a GI50 of 2.9 µM.

What follows are molecules tested on MDA-N (assay: Growth inhibition of human MDA-N cells after 48 hrs by sulforhodamine B assay). Settings: not given.
Format: functional
Procedure, shortened: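 NCI screen panel. Five 10-fold concentrations from 10^-4 to 10^-8 M. Exposure for the last 48 h of a 72 h incubation. Growth estimated by sulforhodamine B protein assay. Where that level was not reached or was exceeded, the value is given as above or below the highest or lowest concentration tested.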
Work on `O=C(c1cccs1)N1CCN(C(=O)c2cccs2)C1=S` yielded a GI50 of 2.6 µM.

The molecules below were run on K562 (assay: Growth inhibition of human K562 cells after 48 hrs by sulforhodamine B assay). Settings: K562, 48 h.
Format: functional
Procedure, shortened: as §1
In the case of `O=C(c1cccs1)N1CCN(C(=O)c2cccs2)C1=S`, the GI50 is reported as 3.5 µM.

What follows are molecules tested on U-251 (assay: Growth inhibition of human U251 cells after 48 hrs by sulforhodamine B assay). Settings: U-251, 48 h.
Format: functional
Procedure, shortened: as §2
In the case of `O=C(c1cccs1)N1CCN(C(=O)c2cccs2)C1=S`, the GI50 is reported as 7.9 µM.

What follows are molecules tested on OVCAR-3 (assay: Growth inhibition of human OVCAR-3 cells after 48 hrs by sulforhodamine B assay). Settings: OVCAR-3, 48 h.
Format: functional
Procedure, shortened: as §1
Work on `O=C(c1cccs1)N1CCN(C(=O)c2cccs2)C1=S` yielded a GI50 of 3.5 µM.

What follows are molecules tested on MOLT-4 (assay: Growth inhibition of human MOLT4 cells after 48 hrs by sulforhodamine B assay). Settings: MOLT-4, 48 h.
Format: functional
Procedure, shortened: as §1
Molecule `O=C(c1cccs1)N1CCN(C(=O)c2cccs2)C1=S` has a GI50 of 3.2 µM.

These molecules were tested on MDA-MB-435 (assay: Growth inhibition of human MDA-MB-435 cells after 48 hrs by sulforhodamine B assay). Settings: MDA-MB-435, 48 h.
Format: functional
Procedure, shortened: as §1
`O=C(c1cccs1)N1CCN(C(=O)c2cccs2)C1=S` was tested, and the GI50 was 2.8 µM.

The molecules below were run on UO-31 (assay: Growth inhibition of human UO31 cells after 48 hrs by sulforhodamine B assay). Settings: UO-31, 48 h.
Format: functional
Procedure, shortened: as §2
Work on `O=C(c1cccs1)N1CCN(C(=O)c2cccs2)C1=S` yielded a GI50 of 2.3 µM.

These molecules were tested on NCI/ADR-RES (assay: Growth inhibition of human NCI/ADR-RES cells after 48 hrs by sulforhodamine B assay). Settings: not given.
Format: functional
Procedure, shortened: as §1
For `O=C(c1cccs1)N1CCN(C(=O)c2cccs2)C1=S`, the GI50 was 19.1 µM.

The molecules below were run on NCI-H23 (assay: Growth inhibition of human NCI-H23 cells after 48 hrs by sulforhodamine B assay). Settings: NCI-H23, 48 h.
Format: functional
Procedure, shortened: as §1
Molecule `O=C(c1cccs1)N1CCN(C(=O)c2cccs2)C1=S` has a GI50 of 10.6 µM.

These molecules were tested on PC-3 (assay: Growth inhibition of human PC3 cells after 48 hrs by sulforhodamine B assay). Settings: PC-3, 48 h.
Format: functional
Procedure, shortened: as §1
For `O=C(c1cccs1)N1CCN(C(=O)c2cccs2)C1=S`, the GI50 was 6.1 µM.

What follows are molecules tested on OVCAR-4 (assay: Growth inhibition of human OVCAR4 cells after 48 hrs by sulforhodamine B assay). Settings: OVCAR-4, 48 h.
Format: functional
Procedure, shortened: as §1
For `O=C(c1cccs1)N1CCN(C(=O)c2cccs2)C1=S`, the GI50 was 18.8 µM.

What follows are molecules tested on SNB-75 (assay: Growth inhibition of human SNB75 cells after 48 hrs by sulforhodamine B assay). Settings: SNB-75, 48 h.
Format: functional
Procedure, shortened: as §2
With `O=C(c1cccs1)N1CCN(C(=O)c2cccs2)C1=S` the GI50 was 1.4 µM.

These molecules were tested on BT-549 (assay: Growth inhibition of human BT549 cells after 48 hrs by sulforhodamine B assay). Settings: BT-549, 48 h.
Format: functional
Procedure, shortened: as §1
`O=C(c1cccs1)N1CCN(C(=O)c2cccs2)C1=S` gave a GI50 of 10 µM.

What follows are molecules tested on SF-539 (assay: Growth inhibition of human SF539 cells after 48 hrs by sulforhodamine B assay). Settings: SF-539, 48 h.
Format: functional
Procedure, shortened: as §1
In the case of `O=C(c1cccs1)N1CCN(C(=O)c2cccs2)C1=S`, the GI50 is reported as 1.8 µM.

What follows are molecules tested on RXF 393 (assay: Growth inhibition of human RXF393 cells after 48 hrs by sulforhodamine B assay). Settings: RXF 393, 48 h.
Format: functional
Procedure, shortened: as §1
Work on `O=C(c1cccs1)N1CCN(C(=O)c2cccs2)C1=S` yielded a GI50 of 2.9 µM.

What follows are molecules tested on M14 (assay: Growth inhibition of human M14 cells after 48 hrs by sulforhodamine B assay). Settings: M14, 48 h.
Format: functional
Procedure, shortened: as §1
`O=C(c1cccs1)N1CCN(C(=O)c2cccs2)C1=S` was tested, and the GI50 was 3.6 µM.

What follows are molecules tested on HCC 2998 (assay: Growth inhibition of human HCC2998 cells after 48 hrs by sulforhodamine B assay). Settings: HCC 2998, 48 h.
Format: functional
Procedure, shortened: as §1
Molecule `O=C(c1cccs1)N1CCN(C(=O)c2cccs2)C1=S` has a GI50 of 8 µM.

Each molecule was assayed on SN12C (assay: Growth inhibition of human SN12C cells after 48 hrs by sulforhodamine B assay). Settings: not given.
Format: functional
Procedure, shortened: as §2
In the case of `O=C(c1cccs1)N1CCN(C(=O)c2cccs2)C1=S`, the GI50 is reported as 2.6 µM.

What follows are molecules tested on HCT-116 (assay: Growth inhibition of human HCT116 cells after 48 hrs by sulforhodamine B assay). Settings: HCT-116, 48 h.
Format: functional
Procedure, shortened: as §1
`O=C(c1cccs1)N1CCN(C(=O)c2cccs2)C1=S` was tested, and the GI50 was 11.4 µM.

What follows are molecules tested on A549 (assay: Growth inhibition of human A549 cells after 48 hrs by sulforhodamine B assay). Settings: A549, 48 h.
Format: functional
Procedure, shortened: as §1
Work on `O=C(c1cccs1)N1CCN(C(=O)c2cccs2)C1=S` yielded a GI50 of 4 µM.

The molecules below were run on HOP-62 (assay: Growth inhibition of human HOP62 cells after 48 hrs by sulforhodamine B assay). Settings: HOP-62, 48 h.
Format: functional
Procedure, shortened: as §1
With `O=C(c1cccs1)N1CCN(C(=O)c2cccs2)C1=S` the GI50 was 6.7 µM.

The molecules below were run on EKVX (assay: Growth inhibition of human EKVX cells after 48 hrs by sulforhodamine B assay). Settings: not given.
Format: functional
Procedure, shortened: as §1
Molecule `O=C(c1cccs1)N1CCN(C(=O)c2cccs2)C1=S` has a GI50 of 15.9 µM.

The molecules below were run on A498 (assay: Growth inhibition of human A498 cells after 48 hrs by sulforhodamine B assay). Settings: A498, 48 h.
Format: functional
Procedure, shortened: as §1
In the case of `O=C(c1cccs1)N1CCN(C(=O)c2cccs2)C1=S`, the GI50 is reported as 15.1 µM.

What follows are molecules tested on DU-145 (assay: Growth inhibition of human DU145 cells after 48 hrs by sulforhodamine B assay). Settings: DU-145, 48 h.
Format: functional
Procedure, shortened: as §1
`O=C(c1cccs1)N1CCN(C(=O)c2cccs2)C1=S` was tested, and the GI50 was 3.3 µM.

These molecules were tested on KM12 (assay: Growth inhibition of human KM12 cells after 48 hrs by sulforhodamine B assay). Settings: KM12, 48 h.
Format: functional
Procedure, shortened: as §1
`O=C(c1cccs1)N1CCN(C(=O)c2cccs2)C1=S` gave a GI50 of 3.4 µM.

These molecules were tested on ACHN (assay: Growth inhibition of human ACHN cells after 48 hrs by sulforhodamine B assay). Settings: not given.
Format: functional
Procedure, shortened: as §1
`O=C(c1cccs1)N1CCN(C(=O)c2cccs2)C1=S` showed a GI50 of 15 µM.

Each molecule was assayed on SF-268 (assay: Growth inhibition of human SF268 cells after 48 hrs by sulforhodamine B assay). Settings: SF-268, 48 h.
Format: functional
Procedure, shortened: as §1
Molecule `O=C(c1cccs1)N1CCN(C(=O)c2cccs2)C1=S` has a GI50 of 8.2 µM.

Each molecule was assayed on NCI-H522 (assay: Growth inhibition of human NCI-H522 cells after 48 hrs by sulforhodamine B assay). Settings: NCI-H522, 48 h.
Format: functional
Procedure, shortened: as §1
In the case of `O=C(c1cccs1)N1CCN(C(=O)c2cccs2)C1=S`, the GI50 is reported as 3.8 µM.

What follows are molecules tested on CAKI-1 (assay: Growth inhibition of human Caki1 cells after 48 hrs by sulforhodamine B assay). Settings: CAKI-1, 48 h.
Format: functional
Procedure, shortened: as §1
In the case of `O=C(c1cccs1)N1CCN(C(=O)c2cccs2)C1=S`, the GI50 is reported as 3.4 µM.

These molecules were tested on MT4 (assay: Antiproliferative activity against human MT4 cells assessed as reduction of growth by MTT assay). Settings: not given.
Format: functional, cell-based
Procedure, shortened: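 MT-4 lymphoblastoid T cells (ATCC) in RPMI 1640 with 10% FCS, penicillin/streptomycin, checked for mycoplasma. 1 × 10⁴ mock-infected cells per well with serial dilutions from a 100 mM DMSO stock. Incubated 4 days at 37 °C, viable cells counted by MTT. IC50 versus untreated controls by linear regression. Mean of three separate experiments.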
For `O=C(c1cccs1)N1CCN(C(=O)c2cccs2)C1=S`, the IC50 was 11 µM.

These molecules were tested on IGROV-1 (assay: Growth inhibition of human IGROV1 cells after 48 hrs by sulforhodamine B assay). Settings: IGROV-1, 48 h.
Format: functional
Procedure, shortened: as §1
Molecule `O=C(c1cccs1)N1CCN(C(=O)c2cccs2)C1=S` has a GI50 of 9.6 µM.

Each molecule was assayed on HL-60(TB) (assay: Growth inhibition of human HL-60(TB) cells after 48 hrs by sulforhodamine B assay). Settings: HL-60, 48 h.
Format: functional
Procedure, shortened: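 NCI 60-cell-line screen protocol: cells exposed to compound at five 10-fold dilutions from 10^-4 to 10^-8 M for the last 48 h of a 72 h incubation. Sulforhodamine B protein assay estimated viability/growth. GI50 (50% growth inhibition) derived; where not reached or exceeded, reported as greater or less than the highest or lowest concentration tested.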
For `O=C(c1cccs1)N1CCN(C(=O)c2cccs2)C1=S`, the GI50 was 2.2 µM.
